Reference: the RNAGym collection of RNA variant scans (doi:10.1126/science.aae0568)
Variants at the floor of the assay were thinned out.

B1: tRNA (parent)
chain: GUUCCGUUGGCGUAAUGGUAACGCGUCUCCCUCCUAAGGAGAAGACUGCGGGUUCGAGUCCCGUACGGAACG

Variants of: B1
Test: yeast fitness relative to wild type (ratio to wild type); higher = fitter; tRNA-Arg(CCU), competitive growth, 37 C, YPD
Outline: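 The tRNA-Arg(CCU) gene variants were made by chemical synthesis with a 3% per-site mutation rate at 69 sites and inserted at the native genomic locus of Saccharomyces cerevisiae. After pooling, the strains were competed in YPD at 37°C for 24 hours in six parallel replicates. Gene amplicons from the start population and each end population were read by 100-nucleotide paired-end sequencing, and Darwinian fitness relative to wild type was taken from genotype frequency changes. Genotypes needed ≥ 100 starting reads, and estimates < 0.5 were set to 0.5.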
In the case of GUUCCGUUGGCGUAAUGGUAACGCGUCUCCGUCCUAAGGAGAAGACGGGGGGUUCGAGUUCGGUACGGAACG, the yeast fitness is reported as ≤ 0.5. For GUUCCGUUGGCGUAAUGGUAACGCGUCUCCGUCCUAAGGAGAAGACUGCGGGUUCAAGCCCCGUCCGGAGCG, the yeast fitness was ≤ 0.5. GUUCCGUUGGCGUAAUGGUAACGCGUCUCCGACCUAAGGAGAAGACUGCGGGGUCGAGUCCCGUACGGAACG gave a yeast fitness of 0.646. Variant GUUCCGUUGGCGUAAUGGUAACGCGUCUCCGUCCUAAGGAGAAGACUGCGGGUUCGACUCCCGUACCGAACG has a yeast fitness of 0.533. In the case of GUUCCGUUGGCGUAAUGGUAACGCGUCUCCUUCCUAAGGAGAAGACUGCGGGUUCGAGUCCCGUACGGAACG, the yeast fitness is reported as 0.986. In the case of GUUCCGUUGGCGUAAUGGUAACGCGUCUCCGUCCUAAGGAGAAGACUGCGGAUUCGAGACCCGUACGGAACG, the yeast fitness is reported as ≤ 0.5. In the case of GUUCCGUUGGCGUAAUGGUAACGCGUCUCCGACCUAAGGAGAAGACUGUGGGUUCGAGUCCAGUACGGAACG, the yeast fitness is reported as ≤ 0.5. With GUUCCGUUGGCGUAAUGGUAACGCGUCUCCGUCCUAAGGAGAAGACUGCGCGUUCAAGUCCCGAACGGAACG the yeast fitness was ≤ 0.5. GUUCCGUUGGCGUAAUGGUAACGCGUCUCCGUCCUAAGGAGAAGACUGCGGGUUCGAGUCCCGUACAGAACG showed a yeast fitness of 0.859. In the case of GUUCCGUUGGCGUAAUGGUAACGCGUCUCCGUCCUAAGGAGAAGACUGCGGGUUCGAGUCCCGUACCGAACG, the yeast fitness is reported as 0.888. With GUUCCGUUGGCGUAAUGGUAACGCGUCUCCGUCCUAAGGAGAAGACUGCGGCUUCGUGUCCCGUACGGAACG the yeast fitness was 0.599. Work on GUUCCGUUGGCGUAAUGGUAACGCGUCUCCGGCCUAAGGAGAAGACUGCGGGUUCGAGUCCCGUACGGAACG yielded a yeast fitness of 0.556. Work on GUUCCGUUGGCGUAAUGGUAACGCGUCUCCGACCUAAGGAGAAGACUGCGGGUUCGAGUCCCGUACGGAACG yielded a yeast fitness of 0.766. In the case of GUUCCGUUGGCGUAAUGGUAACGCGUCUCCGGUCUAAGGAGAAGACUGCGGGUUCGAGUCCCGUACGGAGCG, the yeast fitness is reported as ≤ 0.5. In the case of GUUCCGUUGGCGUAAUGGUAACGCGUCUCCGACCUAAGGAGAAGACUGCGGGUUCCAGUCCCGUACGGAACG, the yeast fitness is reported as 0.6. GUUCCGUUGGCGUAAUGGUAACGCGUCUCCGCCCUAAGCAGAAGACUGCGGGUUCGAGUCCCGUACGGAACG showed a yeast fitness of 0.507. In the case of GUUCCGUUGGCGUAAUGGUAACGCGUCUCCGUCCUAAGGAGAAGACUGCGGGUUCGAGUCCCGGACGGAACG, the yeast fitness is reported as 0.714. GUUCCGUUGGCGUAAUGGUAACGCGUCUCCGUCCUAAGGAGAAGACUGCGGGUUCGAGUCCCGCACGGAACG showed a yeast fitness of 0.777. GUUCCGUUGGCGUAAUGGUAACGCGUCUCCGUCCUAAGGAGAAGACUGCGGGUCCGAGUCCCGUACGGAACG showed a yeast fitness of 0.798. Variant GUUCCGUUGGCGUAAUGGUAACGCGUCUCCGUCCUAAGGAGAAGACUGCGGAUUCGAGUCCCGUACGGAACG has a yeast fitness of 0.755. With GUUCCGUUGGCGUAAUGGUAACGCGUCUCCGUCCUAAGGAGAAGACUGCGGCUUCGAGUCCCGUACGGAACG the yeast fitness was 0.531. With GUUCCGUUGGCGUAAUGGUAACGCGUCUCCGUCCUAAGGAGAAGACUGCGGGUUCGAGUCCCGAACGGCACG the yeast fitness was ≤ 0.5. GUUCCGUUGGCGUAAUGGUAACGCGUCUCCGUCCUAAGGAGAAGACUGCGGGUUCGAGGCCCGUACGGAACG showed a yeast fitness of 0.734. GUUCCGUUGGCGUAAUGGUAACGCGUCUCCGUCCUAAGGAGAAGACUGCGGGUUCGAGCCCCGUACGGAACG gave a yeast fitness of 0.871. Variant GUUCCGUUGGCGUAAUGGUAACGCGUCUCCGUCCUAAGGAGAAGACAGCGGGUUCGAGUCCCGUACGGAACG has a yeast fitness of 0.847. GUUCCGUUGGCGUAAUGGUAACGCGUCUCCGUCCUAAGGAGAAGACUGCGGGUUCCAGUCCCGUACGGAACG gave a yeast fitness of 0.632. GUUCCGUUGGCGUAAUGGUAACGCGUCUCCGUCCUAAGGAGAAGACUGCGGGUUCGAAUCCCGUACGGAACG gave a yeast fitness of 0.785. Variant GUUCCGUUGGCGUAAUGGUAACGCGUCUCCGUCCUAAGGAGAAGACUGCGCGUUCGAGUCCCGUACGGAACG has a yeast fitness of 0.756. With GUUCCGUUGGCGUAAUGGUAACGCGUCUCCGUCCUAAGGAGAAGACUGCGGGAUCGAGUCCCGUACGGAACG the yeast fitness was 0.694. For GUUCCGUUGGCGUAAUGGUAACGCGUCUCCGUCCUAAGGAGAAGACUGCGGGUUCCAGUCACGUACGGAACG, the yeast fitness was ≤ 0.5. With GUUCCGUUGGCGUAAUGGUAACGCGUCUCCGCCCUAUGGAGAAGACUGCGGGUUCGAGUCCCGUACGGCACG the yeast fitness was ≤ 0.5. In the case of GUUCCGUUGGCGUAAUGGUAACGCGUCUCCGUCCUAAGGAGAAGACUGCGAGUUCGAGACCCGUACGGAACG, the yeast fitness is reported as ≤ 0.5. For GUUCCGUUGGCGUAAUGGUAACGCGUCUCCGGCCUAAGGAGAAGACUGCGGGUUAGAGUCCGGUUCGGAACG, the yeast fitness was 0.688. GUUCCGUUGGCGUAAUGGUAACGCGUCUCCGUCCAAAGGAGAAGACUGCGGGUUCGAGUCCCGUACGGAACG showed a yeast fitness of 0.659. Variant GUUCCGUUGGCGUAAUGGUAACGCGUCUCCGUCCUAAGGAGAAGACUGCGCGUUCGAGUCCCGUAUGGAACG has a yeast fitness of 0.566. In the case of GUUCCGUUGGCGUAAUGGUAACGCGUCUCCGUCCAAAGGAGAAGACUGCGGGUUCGAGUCCCGUUCGGAACG, the yeast fitness is reported as 0.622. In the case of GUUCCGUUGGCGUAAUGGUAACGCGUCUCCGUCCUAAGGAGAAGACUGCGGGUUCGAGUCCCCUACGGAACG, the yeast fitness is reported as 0.614. For GUUCCGUUGGCGUAAUGGUAACGCGUCUCCGUCCUAAGGAGAAGACUGCGGGUUCGAGUCCCGUACUGCACG, the yeast fitness was 0.526.
